Measured values published in ChEMBL document CHEMBL1125376, “Class III antiarrhythmic activity of novel substituted 4-[(methylsulfonyl)amino]benzamides and sulfonamides” (J Med Chem, 1992).

How the values were obtained:
Canis familiaris [1] = assay: Ventricular effective refractory period, after intravenous administration in open-chest anesthetized dogs at dose of 0.05 mg/kg; assay type: functional, Canis lupus familiaris, Heart; conditions: dose 5.0 mg/kg, in the assay text read “5.0 mg/kg” for “0.05 mg/kg”
How it was run: (§1)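 Mongrel dogs, pentobarbital-anesthetized (30 mg/kg iv plus 5 mg/kg per h), open chest. Compound given iv. Atrial and ventricular effective refractory periods and conduction times measured during pacing at 300 ms, along with heart rate and mean arterial pressure. Two doses per compound, chosen from dose-response runs. Values are % change from predrug, mean ± SE.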

Canis familiaris [2] = assay: Heart rate, after intravenous administration in open-chest anesthetized dogs at dose of 0.05 mg/kg; assay type: functional, Canis lupus familiaris; conditions: dose 5.0 mg/kg, in the assay text read “5.0 mg/kg” for “0.05 mg/kg”; how it was run: as §1
Canis familiaris [3] = assay: Atrial conduction time, after intravenous administration in open-chest anesthetized dogs at dose of 10.0 mg/kg
Canis familiaris [4] = assay: Mean arterial pressure, after intravenous administration in open-chest anesthetized dogs at dose of 0.5 mg/kg; assay type: functional, Canis lupus familiaris, Artery; conditions: dose 10.0 mg/kg, in the assay text read “10.0 mg/kg” for “0.5 mg/kg”; how it was run: as §1
Canis familiaris [5] = assay: Heart rate, after intravenous administration in open-chest anesthetized dogs at dose of 0.5 mg/kg; assay type: functional, Canis lupus familiaris; conditions: dose 10.0 mg/kg, in the assay text read “10.0 mg/kg” for “0.5 mg/kg”; how it was run: as §1
Canis familiaris [6] = assay: Ventricular effective refractory period, after intravenous administration in open-chest anesthetized dogs at dose of 0.5 mg/kg; assay type: functional, Canis lupus familiaris, Heart; conditions: dose 10.0 mg/kg, in the assay text read “10.0 mg/kg” for “0.5 mg/kg”; how it was run: as §1
Canis familiaris [7] = species on record: Canis familiaris; assay: Effect on the transmembrane potential of dog Purkinje fibers paced at a basic cycle length of stimulation of 300 ms, repolarization time to -60 mV; assay type: functional; conditions: Canis lupus familiaris; Purkinje fiber
How it was run: (§2)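 Purkinje fiber bundles were taken from pentobarbital-anesthetized mongrel dogs. They were superfused at 37.5-38.0 °C with Tyrode's (mM: NaCl 138, KCl 4, CaCl2 2, NaHCO3 24, MgCl2 0.5, Na2HPO4 1.8, dextrose 5) gassed with 95% O2-5% CO2, pH 7.3-7.4. Stimulation used 2.0 ms pulses at twice threshold. Fibers were equilibrated ≥1 h before drug. Action potentials were recorded at 4-6 sites and averaged per fiber.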

Canis familiaris [8] = species on record: Canis familiaris; assay: Effect on the transmembrane potential of dog Purkinje fibers paced at a basic cycle length of stimulation of 1000 ms, repolarization time to -60 mV; assay type: functional; conditions: Canis lupus familiaris; Purkinje fiber; how it was run: as §2
Canis familiaris [9] = assay: Atrial effective refractory period, after intravenous administration in open-chest anesthetized dogs at dose of 10.0 mg/kg
Canis familiaris [10] = species on record: Canis familiaris; assay: Effect on the transmembrane potential of dog Purkinje fibers paced at a basic cycle length of stimulation of 1000 ms, repolarization time to -60 mV, at a concentration of 0.3 uM; assay type: functional; conditions: Canis lupus familiaris, Purkinje fiber; how it was run: as §2
Canis familiaris [11] = assay: Ventricular conduction time, after intravenous administration in open-chest anesthetized dogs at dose of 0.5 mg/kg; assay type: functional, Canis lupus familiaris, Heart; conditions: dose 10.0 mg/kg, in the assay text read “10.0 mg/kg” for “0.5 mg/kg”; how it was run: as §1
Canis familiaris [12] = assay: Mean arterial pressure, after intravenous administration in open-chest anesthetized dogs at dose of 0.05 mg/kg; assay type: functional, Canis lupus familiaris, Artery; conditions: dose 5.0 mg/kg, in the assay text read “5.0 mg/kg” for “0.05 mg/kg”; how it was run: as §1
Canis familiaris [13] = assay: Effect on ventricular effective refractory period, after intravenous administration in open-chest anesthetized dogs at dose of 1.0 mg/kg; assay type: functional, Canis lupus familiaris, Cardiac ventricle; how it was run: as §1
Canis familiaris [14] = assay: Effect on atrial effective refractory period, after intravenous administration in open-chest anesthetized dogs at dose of 5.0 mg/kg; assay type: functional, Canis lupus familiaris, Cardiac atrium
Canis familiaris [15] = species on record: Canis familiaris; assay: Effect on the transmembrane potential of dog Purkinje fibers paced at a basic cycle length of stimulation of 1000 ms, repolarization time to -60 mV at 3 uM concentration; assay type: functional; conditions: Canis lupus familiaris, Purkinje fiber; how it was run: as §2
Canis familiaris [16] = assay: Effect on heart rate, after intravenous administration in open-chest anesthetized dogs at dose of 5.0 mg/kg; assay type: functional, Canis lupus familiaris
Canis familiaris [17] = assay: Effect on ventricular conduction time, after intravenous administration in open-chest anesthetized dogs at dose of 1.0 mg/kg; assay type: functional, Canis lupus familiaris, Cardiac ventricle
Canis familiaris [18] = assay: Effect on heart rate, after intravenous administration in open-chest anesthetized dogs at dose of 1.0 mg/kg; assay type: functional, Canis lupus familiaris
Canis familiaris [19] = assay: Effect on atrial conduction time, after intravenous administration in open-chest anesthetized dogs at dose of 5.0 mg/kg; assay type: functional, Canis lupus familiaris, Cardiac atrium
Canis familiaris [20] = species on record: Canis familiaris; assay: Effect on the transmembrane potential of dog Purkinje fibers paced at a basic cycle length of stimulation of 300 ms, repolarization time to -60 mV at 3 uM concentration; assay type: functional; conditions: Canis lupus familiaris, Purkinje fiber; how it was run: as §2
Canis familiaris [21] = assay: Effect on ventricular effective refractory period, after intravenous administration in open-chest anesthetized dogs at dose of 5.0 mg/kg; assay type: functional, Canis lupus familiaris, Cardiac ventricle; how it was run: as §1
Canis familiaris [22] = assay: Effect on mean arterial pressure, after intravenous administration in open-chest anesthetized dogs at dose of 5.0 mg/kg; assay type: functional, Canis lupus familiaris, Artery
Canis familiaris [23] = assay: Effect on mean arterial pressure, after intravenous administration in open-chest anesthetized dogs at dose of 1.0 mg/kg; assay type: functional, Canis lupus familiaris, Artery
Canis familiaris [24] = assay: Effect on ventricular conduction time, after intravenous administration in open-chest anesthetized dogs at dose of 5.0 mg/kg; assay type: functional, Canis lupus familiaris, Cardiac ventricle
Canis familiaris [25] = assay: Effect on atrial conduction time, after intravenous administration in open-chest anesthetized dogs at dose of 1.0 mg/kg; assay type: functional, Canis lupus familiaris, Cardiac atrium
Canis familiaris [26] = assay: Effect on atrial effective refractory period, after intravenous administration in open-chest anesthetized dogs at dose of 1.0 mg/kg; assay type: functional, Canis lupus familiaris, Cardiac atrium
Canis familiaris [27] = assay: Effect on trial effective refractory period, after intravenous administration in open-chest anesthetized dogs at dose of 0.5 mg/kg; assay type: functional, Canis lupus familiaris
Canis familiaris [28] = assay: Effect on atrial conduction time, after intravenous administration in open-chest anesthetized dogs at dose of 0.5 mg/kg; assay type: functional, Canis lupus familiaris, Cardiac atrium
Canis familiaris [29] = assay: Effect on heart rate, after intravenous administration in open-chest anesthetized dogs at dose of 0.5 mg/kg; assay type: functional, Canis lupus familiaris
Canis familiaris [30] = assay: Atrial conduction time, after intravenous administration in open-chest anesthetized dogs at dose of 0.05 mg/kg; assay type: functional, Canis lupus familiaris, Cardiac atrium
Canis familiaris [31] = species on record: Canis familiaris; assay: Effect on the transmembrane potential of dog Purkinje fibers paced at a basic cycle length of stimulation of 300 ms, repolarization time to -60 mV, at a concentration of 0.3 uM; assay type: functional; conditions: Canis lupus familiaris, Purkinje fiber; how it was run: as §2
Canis familiaris [32] = assay: Effect on ventricular effective refractory period, after intravenous administration in open-chest anesthetized dogs at dose of 0.05 mg/kg; assay type: functional, Canis lupus familiaris, Cardiac ventricle
Canis familiaris [33] = assay: Effect on heart rate, after intravenous administration in open-chest anesthetized dogs at dose of 0.05 mg/kg; assay type: functional, Canis lupus familiaris
Canis familiaris [34] = assay: Effect on mean arterial pressure, after intravenous administration in open-chest anesthetized dogs at dose of 0.5 mg/kg; assay type: functional, Canis lupus familiaris, Artery
Canis familiaris [35] = assay: Effect on ventricular effective refractory period, after intravenous administration in open-chest anesthetized dogs at dose of 0.5 mg/kg; assay type: functional, Canis lupus familiaris, Cardiac ventricle
Canis familiaris [36] = assay: Effect on mean arterial pressure, after intravenous administration in open-chest anesthetized dogs at dose of 0.05 mg/kg; assay type: functional, Canis lupus familiaris, Artery
Canis familiaris [37] = assay: Atrial effective refractory period, after intravenous administration in open-chest anesthetized dogs at dose of 0.05 mg/kg; assay type: functional, Canis lupus familiaris, Cardiac atrium
Canis familiaris [38] = assay: Effect on ventricular conduction time, after intravenous administration in open-chest anesthetized dogs at dose of 0.05 mg/kg; assay type: functional, Canis lupus familiaris, Cardiac ventricle
Canis familiaris [39] = assay: Effect on ventricular conduction time, after intravenous administration in open-chest anesthetized dogs at dose of 0.5 mg/kg; assay type: functional, Canis lupus familiaris, Cardiac ventricle

Structure (SMILES): CN(CCN1CCn2c1nc1ccccc12)S(=O)(=O)c1ccc(NS(C)(=O)=O)cc1.Cl
- Change (Canis familiaris [1]): 18%
- Change (Canis familiaris [2]): -15%
- Change (Canis familiaris [3]): 3%
- Change (Canis familiaris [4]): -8%
- Change (Canis familiaris [5]): -24%
- Change (Canis familiaris [6]): 19%
- APD60 (Canis familiaris [7]): 16
- APD60 (Canis familiaris [8]): 30
- Change (Canis familiaris [9]): 66%
- APD60 (Canis familiaris [10]): 30
- Change (Canis familiaris [11]): -5%
- Change (Canis familiaris [12]): -9%

Structure (SMILES): Cl.Cn1c(N2CCN(S(=O)(=O)c3ccc(NS(C)(=O)=O)cc3)CC2)nc2ccccc21
- Change (Canis familiaris [13]): 13%
- Change (Canis familiaris [14]): 40%
- APD60 (Canis familiaris [15]): 57
- Change (Canis familiaris [16]): -37%
- Change (Canis familiaris [17]): -4%
- Change (Canis familiaris [18]): -17%
- Change (Canis familiaris [19]): -3%
- APD60 (Canis familiaris [20]): 36
- Change (Canis familiaris [21]): 25%
- Change (Canis familiaris [22]): 3%
- Change (Canis familiaris [23]): 2%
- Change (Canis familiaris [24]): 2%
- Change (Canis familiaris [25]): 3%
- Change (Canis familiaris [26]): 22%

Structure (SMILES): CN(CCNS(=O)(=O)c1ccc(NS(C)(=O)=O)cc1)c1nc2ccccc2n1C.Cl
- APD60 (Canis familiaris [15]): 50
- APD60 (Canis familiaris [20]): 16

Structure (SMILES): CN(CCN(C)S(=O)(=O)c1ccc(NS(C)(=O)=O)cc1)c1ncc2ccccc2n1
- APD60 (Canis familiaris [7]): 18
- APD60 (Canis familiaris [8]): 29

Structure (SMILES): CNc1nc2ccccc2n1CCN(C)S(=O)(=O)c1ccc(NS(C)(=O)=O)cc1
- APD60 (Canis familiaris [7]): 28
- APD60 (Canis familiaris [8]): 47

Structure (SMILES): CS(=O)(=O)Nc1ccc(S(=O)(=O)NCCNc2ncccn2)cc1
- APD60 (Canis familiaris [7]): -4
- APD60 (Canis familiaris [8]): 24

Structure (SMILES): CN(CCOc1ccc(NS(C)(=O)=O)cc1)CCc1ccc(NS(C)(=O)=O)cc1 [DOFETILIDE]
- Change (Canis familiaris [27]): 65%
- Change (Canis familiaris [28]): -9%
- Change (Canis familiaris [29]): -24%
- Change (Canis familiaris [30]): -4%
- APD60 (Canis familiaris [31]): 42
- Change (Canis familiaris [32]): 23%
- Change (Canis familiaris [33]): -14%
- APD60 (Canis familiaris [7]): 30
- Change (Canis familiaris [34]): -2%
- Change (Canis familiaris [35]): 27%
- APD60 (Canis familiaris [8]): 67
- Change (Canis familiaris [36]): 1%
- Change (Canis familiaris [37]): 46%
- Change (Canis familiaris [38]): -4%
- Change (Canis familiaris [39]): -4%

Structure (SMILES): CS(=O)(=O)Nc1ccc(S(=O)(=O)N2CCNc3nc4ccccc4n3CC2)cc1
- APD60 (Canis familiaris [7]): 24
- APD60 (Canis familiaris [8]): 42
